Measurements taken from ChEMBL document CHEMBL3739406, “Trisubstituted Thieno[3,2-b]pyrrole 5-Carboxamides as Potent Inhibitors of Alphaviruses” (J Med Chem, 2015).

Test system: not listed separately
Assay: Selectivity index, ratio of CC50 for HEK293T cells to EC50 for Chikungunya virus infected in HEK293T cells
Format: toxicity, cell-based, HEK-293T
Conditions: human, read-out: Ratio CC50/EC50
In the case of `COc1ccc(Cn2c(C(=O)N3CCOCC3)cc3sccc32)cc1`, the selectivity ratio is reported as > 1.3. For `COc1ccc(Cn2c(C(=O)N3CCN(Cc4ccccc4)CC3)cc3sc(C(C)=O)cc32)cc1`, the selectivity ratio was > 5.9. In the case of `COc1ccc(Cn2c(C(=O)N3CCCCC3)cc3sccc32)cc1`, the selectivity ratio is reported as > 2. With `COc1ccc(Cn2c(C(N)=O)cc3sccc32)cc1` the selectivity ratio was > 2.8. With `CCCNC(=O)C1CCN(C(=O)c2c(CNC(C)c3ccccc3)c3sccc3n2Cc2ccc(OC)cc2)CC1` (stereo not given) the selectivity ratio was 4.8. For `COc1ccc(Cn2c(C(=O)N3CCNCC3)cc3sccc32)cc1`, the selectivity ratio was > 3.1. With `COc1ccc(Cn2c(C(=O)N3CCC(C(=O)NC(C)c4ccccc4)CC3)cc3sccc32)cc1` (stereo not given) the selectivity ratio was > 7.7. In the case of `COc1ccc(Cn2c(C(=O)N3CCC(C(=O)NCCC(C)C)CC3)cc3sccc32)cc1`, the selectivity ratio is reported as 2.8. With `CCCNC(=O)C1CCN(C(=O)c2cc3sc(CNCc4ccccc4)cc3n2Cc2ccc(OC)cc2)CC1` the selectivity ratio was 4.2. In the case of `COc1ccc(Cn2c(C(=O)N3CCC(C(=O)NCc4ccccc4)CC3)cc3sccc32)cc1`, the selectivity ratio is reported as > 8.1.

Test system: not listed separately
Assay: Cytotoxicity against HEK293T cells assessed as reduction in cell viability after 24 hrs by cell titer-glo luminescent cell viability assay
Format: cell-based, HEK-293T
Conditions: human
Outline: (§1)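 HEK 293T cells, 3 × 10⁴/well, seeded overnight, then exposed 24 h to compound (0.01–100 μM, triplicate) in DMEM pH 6.8 with 10% FBS. Viability read by CellTiter-Glo luminescence. Normalized to untreated (100%) and medium blank (0%); CC50 by five-parameter curve fit.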
For `COc1ccc(Cn2c(C(=O)NCc3ccccc3)cc3sccc32)cc1`, the CC50 at 24 h was > 100 µM. For `COc1ccc(Cn2c(C(=O)N3CCN(Cc4ccccc4)CC3)cc3sc(COCc4ccccc4)cc32)cc1`, the CC50 at 24 h was > 100 µM. For `CCCNC(=O)c1cc2sccc2n1Cc1ccc(OC)cc1`, the CC50 at 24 h was > 100 µM. With `COc1ccc(Cn2c(C(=O)N3CCN(Cc4ccccc4)CC3)c(COCc3ccccc3)c3sccc32)cc1` the CC50 at 24 h was > 100 µM. In the case of `COc1ccc(Cn2c(C(=O)N3CCC(C(=O)O)CC3)cc3sccc32)cc1`, the CC50 at 24 h is reported as > 100 µM. With `COc1ccc(Cn2c(C(=O)N3CCOCC3)cc3sccc32)cc1` the CC50 at 24 h was > 100 µM. In the case of `CCOC(=O)c1cc2sccc2n1Cc1ccc(OC)cc1`, the CC50 at 24 h is reported as > 100 µM. In the case of `COc1ccc(Cn2c(C(=O)N3CCN(Cc4ccccc4)CC3)cc3sc(C(C)=O)cc32)cc1`, the CC50 at 24 h is reported as > 100 µM. For `COc1ccc(Cn2c(C(=O)N3CCCCC3)cc3sccc32)cc1`, the CC50 at 24 h was > 100 µM. In the case of `COc1ccc(Cn2c(C(N)=O)cc3sccc32)cc1`, the CC50 at 24 h is reported as > 100 µM. For `COc1ccc(Cn2c(C(=O)N3CCN(Cc4ccccc4)CC3)cc3sc(C(=O)c4ccccc4)cc32)cc1`, the CC50 at 24 h was > 100 µM. Molecule `CCCNC(=O)C1CCN(C(=O)c2c(CNC(C)c3ccccc3)c3sccc3n2Cc2ccc(OC)cc2)CC1` (stereo not given) has a CC50 at 24 h of 57.5 µM. With `COc1ccc(Cn2c(C(=O)N3CCNCC3)cc3sccc32)cc1` the CC50 at 24 h was > 100 µM. For `COc1ccc(Cn2c(C(=O)N3CCC(C(=O)NC(C)c4ccccc4)CC3)cc3sccc32)cc1` (stereo not given), the CC50 at 24 h was > 100 µM. For `COc1ccc(Cn2c(C(=O)NC(C)c3ccccc3)cc3sccc32)cc1` (stereo not given), the CC50 at 24 h was > 100 µM. For `COc1ccc(Cn2c(C(=O)O)cc3sccc32)cc1`, the CC50 at 24 h was > 100 µM. `COc1ccc(Cn2c(C(=O)N3CCC(C(=O)NCCC(C)C)CC3)cc3sccc32)cc1` gave a CC50 at 24 h of 30.9 µM. In the case of `CCCNC(=O)C1CCN(C(=O)c2cc3sc(CNCc4ccccc4)cc3n2Cc2ccc(OC)cc2)CC1`, the CC50 at 24 h is reported as 46.8 µM. For `CCCNC(=O)C1CCN(C(=O)c2cc3sc(C(=O)c4ccccc4)cc3n2Cc2ccc(OC)cc2)CC1`, the CC50 at 24 h was > 100 µM. For `COc1ccc(Cn2c(C(=O)N3CCC(C(=O)NCc4ccccc4)CC3)cc3sccc32)cc1`, the CC50 at 24 h was > 100 µM.

Test system: Chikungunya virus
Assay: Antiviral activity against Chikungunya virus infected in HEK293T cells assessed as reduction of infectivity measured at 24 hrs postinfection by gaussia luciferase reporter gene assay
Format: functional, cell-based
Conditions: HEK-293T
For `COc1ccc(Cn2c(C(=O)NCc3ccccc3)cc3sccc32)cc1`, the EC50 was > 100 µM. For `COc1ccc(Cn2c(C(=O)N3CCN(Cc4ccccc4)CC3)cc3sc(COCc4ccccc4)cc32)cc1`, the EC50 was > 100 µM. In the case of `CCCNC(=O)c1cc2sccc2n1Cc1ccc(OC)cc1`, the EC50 is reported as > 100 µM. In the case of `COc1ccc(Cn2c(C(=O)N3CCN(Cc4ccccc4)CC3)c(COCc3ccccc3)c3sccc32)cc1`, the EC50 is reported as > 100 µM. For `COc1ccc(Cn2c(C(=O)N3CCC(C(=O)O)CC3)cc3sccc32)cc1`, the EC50 was > 100 µM. Molecule `COc1ccc(Cn2c(C(=O)N3CCOCC3)cc3sccc32)cc1` has an EC50 of 79.7 µM. With `CCOC(=O)c1cc2sccc2n1Cc1ccc(OC)cc1` the EC50 was > 100 µM. `COc1ccc(Cn2c(C(=O)N3CCN(Cc4ccccc4)CC3)cc3sc(C(C)=O)cc32)cc1` showed an EC50 of 17 µM. For `COc1ccc(Cn2c(C(=O)N3CCCCC3)cc3sccc32)cc1`, the EC50 was 49.7 µM. Molecule `COc1ccc(Cn2c(C(N)=O)cc3sccc32)cc1` has an EC50 of 36 µM. With `COc1ccc(Cn2c(C(=O)N3CCN(Cc4ccccc4)CC3)cc3sc(C(=O)c4ccccc4)cc32)cc1` the EC50 was > 100 µM. For `CCCNC(=O)C1CCN(C(=O)c2c(CNC(C)c3ccccc3)c3sccc3n2Cc2ccc(OC)cc2)CC1` (stereo not given), the EC50 was 11.9 µM. For `COc1ccc(Cn2c(C(=O)N3CCNCC3)cc3sccc32)cc1`, the EC50 was 32.5 µM. Work on `COc1ccc(Cn2c(C(=O)N3CCC(C(=O)NC(C)c4ccccc4)CC3)cc3sccc32)cc1` (stereo not given) yielded an EC50 of 13 µM. In the case of `COc1ccc(Cn2c(C(=O)NC(C)c3ccccc3)cc3sccc32)cc1` (stereo not given), the EC50 is reported as > 100 µM. With `COc1ccc(Cn2c(C(=O)O)cc3sccc32)cc1` the EC50 was > 100 µM. Molecule `COc1ccc(Cn2c(C(=O)N3CCC(C(=O)NCCC(C)C)CC3)cc3sccc32)cc1` has an EC50 of 11 µM. `CCCNC(=O)C1CCN(C(=O)c2cc3sc(CNCc4ccccc4)cc3n2Cc2ccc(OC)cc2)CC1` gave an EC50 of 11.2 µM. With `CCCNC(=O)C1CCN(C(=O)c2cc3sc(C(=O)c4ccccc4)cc3n2Cc2ccc(OC)cc2)CC1` the EC50 was > 100 µM. `COc1ccc(Cn2c(C(=O)N3CCC(C(=O)NCc4ccccc4)CC3)cc3sccc32)cc1` gave an EC50 of 12.3 µM.

Test system: not listed separately
Assay: Cytotoxicity against HEK293T cells assessed as cell viability at antiviral EC50 after 24 hrs by cell titer-glo luminescent cell viability assay
Format: cell-based, HEK-293T
Conditions: human, read-out: Activity
Outline: as §1
With `COc1ccc(Cn2c(C(=O)NCc3ccccc3)cc3sccc32)cc1` the viability at 24 h was > 80%. For `COc1ccc(Cn2c(C(=O)N3CCN(Cc4ccccc4)CC3)cc3sc(COCc4ccccc4)cc32)cc1`, the viability at 24 h was > 80%. For `CCCNC(=O)c1cc2sccc2n1Cc1ccc(OC)cc1`, the viability at 24 h was > 80%. With `COc1ccc(Cn2c(C(=O)N3CCN(Cc4ccccc4)CC3)c(COCc3ccccc3)c3sccc32)cc1` the viability at 24 h was > 80%. In the case of `COc1ccc(Cn2c(C(=O)N3CCC(C(=O)O)CC3)cc3sccc32)cc1`, the viability at 24 h is reported as > 80%. With `COc1ccc(Cn2c(C(=O)N3CCOCC3)cc3sccc32)cc1` the viability at 24 h was > 80%. With `CCOC(=O)c1cc2sccc2n1Cc1ccc(OC)cc1` the viability at 24 h was > 80%. For `COc1ccc(Cn2c(C(=O)N3CCN(Cc4ccccc4)CC3)cc3sc(C(C)=O)cc32)cc1`, the viability at 24 h was > 80%. In the case of `COc1ccc(Cn2c(C(=O)N3CCCCC3)cc3sccc32)cc1`, the viability at 24 h is reported as > 80%. With `COc1ccc(Cn2c(C(N)=O)cc3sccc32)cc1` the viability at 24 h was > 80%. With `COc1ccc(Cn2c(C(=O)N3CCN(Cc4ccccc4)CC3)cc3sc(C(=O)c4ccccc4)cc32)cc1` the viability at 24 h was > 80%. In the case of `CCCNC(=O)C1CCN(C(=O)c2c(CNC(C)c3ccccc3)c3sccc3n2Cc2ccc(OC)cc2)CC1` (stereo not given), the viability at 24 h is reported as > 80%. In the case of `COc1ccc(Cn2c(C(=O)N3CCNCC3)cc3sccc32)cc1`, the viability at 24 h is reported as > 80%. With `COc1ccc(Cn2c(C(=O)N3CCC(C(=O)NC(C)c4ccccc4)CC3)cc3sccc32)cc1` (stereo not given) the viability at 24 h was > 80%. With `COc1ccc(Cn2c(C(=O)NC(C)c3ccccc3)cc3sccc32)cc1` (stereo not given) the viability at 24 h was > 80%. In the case of `COc1ccc(Cn2c(C(=O)O)cc3sccc32)cc1`, the viability at 24 h is reported as > 80%. In the case of `COc1ccc(Cn2c(C(=O)N3CCC(C(=O)NCCC(C)C)CC3)cc3sccc32)cc1`, the viability at 24 h is reported as > 80%. With `CCCNC(=O)C1CCN(C(=O)c2cc3sc(CNCc4ccccc4)cc3n2Cc2ccc(OC)cc2)CC1` the viability at 24 h was > 80%. In the case of `CCCNC(=O)C1CCN(C(=O)c2cc3sc(C(=O)c4ccccc4)cc3n2Cc2ccc(OC)cc2)CC1`, the viability at 24 h is reported as > 80%. For `COc1ccc(Cn2c(C(=O)N3CCC(C(=O)NCc4ccccc4)CC3)cc3sccc32)cc1`, the viability at 24 h was > 80%.
